Eleven compounds from ChEMBL document CHEMBL1123461, “Studies on 1,2,3-triazoles. 13. (Piperazinylalkoxy) [1]benzopyrano[2,3-d]-1,2,3-triazol-9(1H)-ones with combined H1-antihistamine and mast cell stabilizing properties” (J Med Chem, 1986) can be followed below.

Calls of active or inactive are those of the source. The rule behind the calls is not given here.

The species named for test [1] is Rattus norvegicus. Description: Compound was tested for the inhibition of release of histamine in rat passive peritoneal anaphylaxis. In kind it is functional, organism-based. In short, it runs like this: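 Rat passive peritoneal anaphylaxis: antiserum i.p. sensitization for 2 h, then i.p. ovalbumin challenge (0.4 mg/mL in 5 mL Tyrode). Compound given i.p. in saline 30 s before antigen; dose expressed as concentration in 6 mL fluid. Peritoneal fluid taken at 5 min, supernatant TCA-treated, histamine measured spectrofluorimetrically. 5–7 rats/dose; % inhibition vs positive controls; ED50 from log-dose regression.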

Test [2] is filed under the species Rattus norvegicus. Briefly: Compound was tested for the inhibition of release of extravasation in rat passive peritoneal anaphylaxis. It counts as functional, organism-based. Put shortly:
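Rats passively sensitized i.p. with 2 mL 1:5 rat antiserum. Two hours later, i.v. Pontamine Sky Blue, then i.p. challenge with 5 mL Tyrode containing 0.4 mg/mL ovalbumin and heparin. Compound given i.p. in 1 mL saline 30 s before antigen; dose expressed as concentration in 6 mL injected. Peritoneal fluid collected at 5 min; dye read at OD 625 nm. 5–7 rats/dose; ED50 from log-dose regression.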

In test [3] the target is T1, Histamine H1 receptor (Cavia porcellus, UniProt P31389). Briefly: H1-antihistamine activity in guinea pig ileum. It counts as functional, tissue-based. The settings on record: read-out: pA2 (converted). In short, it runs like this: (§1)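 Isolated guinea pig ileum under ca. 1 g tension in Tyrode solution, with isotonic recording of histamine contractions. Method A: repeat histamine dose-response curves at increasing antagonist concentrations, then Schild plot of log(DR−1) vs −log molar concentration; pA2 is the abscissa intercept. Method B: 10-min antagonist exposure, then double histamine dose (~50% maximal single dose), three antagonist doses each tested three times.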
T1 sequence (P31389 whole entry): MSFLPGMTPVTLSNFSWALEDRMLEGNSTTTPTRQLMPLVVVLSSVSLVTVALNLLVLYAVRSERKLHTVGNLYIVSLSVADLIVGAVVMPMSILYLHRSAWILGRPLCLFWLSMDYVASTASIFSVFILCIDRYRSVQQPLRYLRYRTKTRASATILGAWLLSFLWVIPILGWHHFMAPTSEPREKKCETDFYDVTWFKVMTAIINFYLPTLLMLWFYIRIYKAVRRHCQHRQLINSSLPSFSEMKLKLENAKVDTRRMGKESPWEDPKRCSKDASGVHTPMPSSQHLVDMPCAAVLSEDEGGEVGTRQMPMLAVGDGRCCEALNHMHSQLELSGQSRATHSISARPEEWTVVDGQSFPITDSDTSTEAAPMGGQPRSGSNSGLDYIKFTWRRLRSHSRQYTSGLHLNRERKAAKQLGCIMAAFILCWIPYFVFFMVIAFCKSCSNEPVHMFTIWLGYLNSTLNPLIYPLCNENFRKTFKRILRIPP

Test [4] concerns the target Histamine H1 receptor (Cavia porcellus) (UniProt P31389). Briefly: Compound was tested for H1-antihistamine activity in guinea pig ileum; IA = Inactive. In kind it is functional, tissue-based. In short, it runs like this:
as §1

In test [5] the target is T1, Histamine H1 receptor. Description: Compound was tested for H1-antihistamine activity in guinea pig ileum. In kind it is functional, tissue-based. The settings on record: read-out: pA2 (converted). In short, it runs like this: as §1

Chain of Histamine H1 receptor (Cavia porcellus) (P31389 whole entry): as above

As a reminder, the IC50 is the concentration that inhibits the measured activity by half. Lower therefore signals inhibition by little substance. As for `CN1CCC(=C2c3ccccc3CC(=O)c3sccc32)CC1` [KETOTIFEN], the IC50 in the test listed under Rattus norvegicus [1] was more than 200000 nM.
In the case of `Cc1c(OCCCN2CCN(Cc3ccccc3Cl)CC2)ccc2c(O)c3nnnc-3oc12`, the IC50 in the test listed under Rattus norvegicus [2] is 10000 nM; in the test listed under Rattus norvegicus [1], 2300 nM. The Kb on Histamine H1 receptor [3] was 3.98 nM.
Take `O=C(O)c1cc(=O)c2c(OCC(O)COc3cccc4oc(C(=O)O)cc(=O)c34)cccc2o1`: the pA2 entry in test [4] is “inactive”.
Turning to `Oc1c2nnnc-2oc2cc(OCCCN3CCN(Cc4ccc(Cl)cc4)CC3)ccc12`, the IC50 was determined as 31000 nM in the test filed under Rattus norvegicus [2] and 5400 nM in the test listed under Rattus norvegicus [1]. For the same compound, the Kb on Histamine H1 receptor [3] was 0.794 nM.
On to `Cc1c(OCCCN2CCN(Cc3ccccn3)CC2)ccc2c(O)c3nnnc-3oc12`, for which the IC50 in the test listed under Rattus norvegicus [2] was more than 20000 nM; in the test filed under Rattus norvegicus [1], 100 nM. Further, the Kb at Histamine H1 receptor [3] was 15.8 nM.
With `Cc1c(OCCCN2CCN(Cc3cccc(Cl)c3)CC2)ccc2c(O)c3nnnc-3oc12`, the IC50 was more than 20000 nM in the test filed under Rattus norvegicus [2] and 1000 nM in the test listed under Rattus norvegicus [1]. Moreover, the Kb at Histamine H1 receptor [3] is 3.98 nM.
Regarding `Cc1ccc(CN2CCN(CCCOc3ccc4c(O)c5nnnc-5oc4c3C)CC2)cc1`, the Kb at Histamine H1 receptor [5] was 15.8 nM. The IC50 was more than 20000 nM in the test listed under Rattus norvegicus [2] and 890 nM in the test filed under Rattus norvegicus [1].
Take `COc1ccc(CN2CCN(CCCOc3ccc4c(O)c5nnnc-5oc4c3C)CC2)cc1`: the Kb at Histamine H1 receptor [5] was 63.1 nM.
`COc1ccc(CN(CCN(C)C)c2ccccn2)cc1` [PYRILAMINE] had an IC50 in the test listed under Rattus norvegicus [1] of more than 200000 nM.
In the case of `Cc1c(OCCCN2CCN(Cc3ccc(Cl)cc3)CC2)ccc2c(O)c3nnnc-3oc12`, the IC50 was determined as 55000 nM in the test listed under Rattus norvegicus [2] and 840 nM in the test filed under Rattus norvegicus [1]. The Kb on Histamine H1 receptor [3] was 1.58 nM.
For the compound `Cc1c(OCCCN(C)CCN(C)Cc2ccc(Cl)cc2)ccc2c(O)c3nnnc-3oc12`, the Kb on Histamine H1 receptor [5] is 79.4 nM.
